Experimental data from ChEMBL document CHEMBL1149349, “Identification of novel pyrazole acid antagonists for the EP1 receptor” (Bioorg Med Chem Lett, 2006).
≈ marks a conversion by molar mass, not a printed value.

Columns and labels:
[1] = biological target: T1, Prostaglandin E2 receptor EP1 subtype (Homo sapiens, UniProt P34995); test: Antagonist activity at EP1 receptor expressed in CHO-K1 cells assessed as inhibition of PGE2-stimulated calcium ion mobilization by FLIPR assay; type: functional, cell-based
T1 sequence (P34995 whole entry): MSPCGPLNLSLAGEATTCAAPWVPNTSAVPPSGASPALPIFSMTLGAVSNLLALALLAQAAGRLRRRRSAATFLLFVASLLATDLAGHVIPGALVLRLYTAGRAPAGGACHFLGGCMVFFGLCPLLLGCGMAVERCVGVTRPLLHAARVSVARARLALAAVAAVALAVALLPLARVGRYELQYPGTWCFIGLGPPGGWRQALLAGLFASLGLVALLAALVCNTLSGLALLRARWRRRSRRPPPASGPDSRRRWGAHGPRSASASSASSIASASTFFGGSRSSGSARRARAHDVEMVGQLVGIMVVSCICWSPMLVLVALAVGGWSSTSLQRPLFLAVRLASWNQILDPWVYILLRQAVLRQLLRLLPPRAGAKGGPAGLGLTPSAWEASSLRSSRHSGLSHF
Outline: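 Stably EP1- or EP3-transfected CHO-K1 whole cells loaded with the calcium-sensitive dye Fluo-3. Inhibition of PGE₂-evoked intracellular Ca²⁺ mobilisation measured, reported as pKi.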

[2] = biological target: T1, Prostaglandin E2 receptor EP1 subtype; test: Displacement of [3H]PGE2 from EP1 receptor expressed in CHO-K1 cells; type: cell-based
Outline: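 Membranes from cells expressing the receptor, incubated with test compound and [³H]PGE₂ (3 nM final) for 30 min at 30 °C. Bound radioactivity read by liquid scintillation counting. Values are means of at least four experiments.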

[3] = Tmax in rat at 3 mg/kg, po; type: ADME, organism-based; set-up: dose 3 mg/kg, route oral; conditions: in vivo
Outline: (§1)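 Oral dosing with drug levels measured in blood. Cmax, Tmax and AUC normalised to dose were derived from the blood concentration–time profile.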

[4] = test system: Rattus norvegicus; test: AUC in rat at 3 mg/kg, po; type: ADME, organism-based, Plasma; set-up: dose 3 mg/kg, route oral; conditions: in vivo; outline: as §1
[5] = biological target: Cytochrome P450 2C19 (Homo sapiens, UniProt P33261); test: Inhibition of CYP450 2C19; type: ADME
Outline: (§2)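 In vitro CYP450 inhibition run by the Gentest protocol, with IC₅₀ determined for each isoform.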

[6] = Solubility at pH 7.4; type: physicochemical; conditions: buffer
[7] = biological target: Cytochrome P450 3A4 (Homo sapiens, UniProt P08684); test: Inhibition of CYP450 3A4; type: ADME; outline: as §2
[8] = biological target: Cytochrome P450 2D6 (Homo sapiens, UniProt P10635); test: Inhibition of CYP450 2D6; type: ADME; outline: as §2
[9] = test system: Liver microsomes; test: Intrinsic clearance in rat liver microsome; type: ADME
[10] = Distribution coefficient, log D at pH 7.4; type: physicochemical; conditions: octanol/water
[11] = organism: Rattus norvegicus; test: Activity against Freund's complete adjuvant-induced inflammatory pain in rat; type: functional
[12] = biological target: T2, Cytochrome P450 1A2 (Homo sapiens, UniProt P05177); test: Inhibition of CYP450 1A2; type: ADME; outline: as §2
T2 sequence (P05177 whole entry): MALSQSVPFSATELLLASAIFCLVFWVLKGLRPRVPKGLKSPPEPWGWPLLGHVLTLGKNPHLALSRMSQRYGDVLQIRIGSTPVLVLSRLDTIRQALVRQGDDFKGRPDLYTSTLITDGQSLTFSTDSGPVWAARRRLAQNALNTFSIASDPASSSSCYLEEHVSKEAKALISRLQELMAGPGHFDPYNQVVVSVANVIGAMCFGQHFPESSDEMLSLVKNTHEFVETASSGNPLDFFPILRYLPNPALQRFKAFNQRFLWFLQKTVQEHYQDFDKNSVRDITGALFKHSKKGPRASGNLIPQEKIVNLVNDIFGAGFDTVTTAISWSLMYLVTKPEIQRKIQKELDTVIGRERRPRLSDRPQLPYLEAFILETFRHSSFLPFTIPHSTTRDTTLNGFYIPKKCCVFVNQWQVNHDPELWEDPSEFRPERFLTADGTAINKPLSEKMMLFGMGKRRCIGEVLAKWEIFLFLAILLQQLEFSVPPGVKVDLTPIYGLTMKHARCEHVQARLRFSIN

[13] = Cmax in rat at 3 mg/kg, po; type: ADME, organism-based; set-up: dose 3 mg/kg, route oral; conditions: in vivo; outline: as §1
[14] = test system: Liver microsomes; test: Intrinsic clearance in human liver microsome; type: ADME
[15] = test system: Rattus norvegicus; test: AUC/dose in rat at 3 mg/kg, po; type: ADME, organism-based, Plasma; set-up: dose 3 mg/kg, route oral; conditions: in vivo; outline: as §1
[16] = biological target: Cytochrome P450 2C9 (Homo sapiens, UniProt P11712); test: Inhibition of CYP450 2C9; type: ADME; outline: as §2
[17] = biological target: Prostaglandin E2 receptor EP3 subtype (Homo sapiens) (UniProt P43115); test: Inhibition of PGE2-induced intracellular Ca2+ mobilisation (FLIPR) at EP3 receptor expressed in CHO-K1 cells
Sequence of Prostaglandin E2 receptor EP3 subtype (Homo sapiens) (P43115 whole entry, looked up): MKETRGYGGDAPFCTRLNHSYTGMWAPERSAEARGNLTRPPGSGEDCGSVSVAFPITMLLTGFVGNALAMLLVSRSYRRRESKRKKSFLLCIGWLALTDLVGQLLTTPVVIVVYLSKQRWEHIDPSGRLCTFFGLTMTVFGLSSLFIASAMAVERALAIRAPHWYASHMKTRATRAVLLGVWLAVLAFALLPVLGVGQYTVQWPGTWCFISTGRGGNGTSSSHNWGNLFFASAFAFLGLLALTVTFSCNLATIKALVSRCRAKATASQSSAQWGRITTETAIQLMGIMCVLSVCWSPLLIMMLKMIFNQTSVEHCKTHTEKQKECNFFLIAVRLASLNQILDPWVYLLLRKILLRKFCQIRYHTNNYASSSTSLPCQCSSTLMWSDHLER

Sequence of Cytochrome P450 2C19 (P33261 whole entry, canonical isoform): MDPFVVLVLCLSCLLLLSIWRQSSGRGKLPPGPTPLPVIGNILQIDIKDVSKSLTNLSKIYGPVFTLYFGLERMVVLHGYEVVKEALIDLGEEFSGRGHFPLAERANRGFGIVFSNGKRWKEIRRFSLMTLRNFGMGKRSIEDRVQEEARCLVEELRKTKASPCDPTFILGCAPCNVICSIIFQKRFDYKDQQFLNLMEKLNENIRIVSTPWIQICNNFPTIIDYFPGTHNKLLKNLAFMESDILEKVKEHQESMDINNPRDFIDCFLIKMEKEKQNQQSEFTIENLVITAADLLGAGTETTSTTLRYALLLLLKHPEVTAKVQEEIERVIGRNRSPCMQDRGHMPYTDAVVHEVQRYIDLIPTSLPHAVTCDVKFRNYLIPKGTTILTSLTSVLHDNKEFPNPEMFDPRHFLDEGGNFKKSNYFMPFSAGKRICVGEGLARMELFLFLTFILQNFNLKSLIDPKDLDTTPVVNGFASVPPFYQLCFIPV
Sequence of Cytochrome P450 2D6 (P10635 whole entry): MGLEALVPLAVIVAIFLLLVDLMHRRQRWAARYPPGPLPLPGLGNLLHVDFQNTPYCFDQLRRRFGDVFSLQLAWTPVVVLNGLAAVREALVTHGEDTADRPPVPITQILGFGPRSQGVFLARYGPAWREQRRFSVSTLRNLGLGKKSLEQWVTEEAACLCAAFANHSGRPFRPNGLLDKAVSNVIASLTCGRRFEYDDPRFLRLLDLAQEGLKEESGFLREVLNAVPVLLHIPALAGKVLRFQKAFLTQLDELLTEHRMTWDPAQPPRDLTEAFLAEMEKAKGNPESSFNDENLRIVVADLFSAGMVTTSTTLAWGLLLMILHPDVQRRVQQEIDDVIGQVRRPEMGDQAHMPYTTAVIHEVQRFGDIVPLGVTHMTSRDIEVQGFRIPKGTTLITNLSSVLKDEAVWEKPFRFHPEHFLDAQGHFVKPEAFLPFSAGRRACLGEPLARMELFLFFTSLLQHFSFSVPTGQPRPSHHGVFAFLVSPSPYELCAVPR
Sequence of Cytochrome P450 2C9 (P11712 whole entry): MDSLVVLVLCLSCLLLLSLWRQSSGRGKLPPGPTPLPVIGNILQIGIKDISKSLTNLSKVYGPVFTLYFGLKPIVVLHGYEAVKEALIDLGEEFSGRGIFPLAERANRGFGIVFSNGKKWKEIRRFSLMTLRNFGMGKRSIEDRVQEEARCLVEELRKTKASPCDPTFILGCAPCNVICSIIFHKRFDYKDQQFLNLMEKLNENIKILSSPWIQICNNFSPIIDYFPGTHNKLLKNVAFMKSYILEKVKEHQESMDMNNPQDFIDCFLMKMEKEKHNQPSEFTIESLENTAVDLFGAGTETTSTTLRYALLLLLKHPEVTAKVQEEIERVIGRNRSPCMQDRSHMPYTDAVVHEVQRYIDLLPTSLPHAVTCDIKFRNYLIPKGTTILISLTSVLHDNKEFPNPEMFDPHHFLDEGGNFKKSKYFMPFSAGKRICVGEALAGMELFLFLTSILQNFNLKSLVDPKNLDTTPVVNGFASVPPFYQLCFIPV
Sequence of Cytochrome P450 3A4 (P08684 whole entry): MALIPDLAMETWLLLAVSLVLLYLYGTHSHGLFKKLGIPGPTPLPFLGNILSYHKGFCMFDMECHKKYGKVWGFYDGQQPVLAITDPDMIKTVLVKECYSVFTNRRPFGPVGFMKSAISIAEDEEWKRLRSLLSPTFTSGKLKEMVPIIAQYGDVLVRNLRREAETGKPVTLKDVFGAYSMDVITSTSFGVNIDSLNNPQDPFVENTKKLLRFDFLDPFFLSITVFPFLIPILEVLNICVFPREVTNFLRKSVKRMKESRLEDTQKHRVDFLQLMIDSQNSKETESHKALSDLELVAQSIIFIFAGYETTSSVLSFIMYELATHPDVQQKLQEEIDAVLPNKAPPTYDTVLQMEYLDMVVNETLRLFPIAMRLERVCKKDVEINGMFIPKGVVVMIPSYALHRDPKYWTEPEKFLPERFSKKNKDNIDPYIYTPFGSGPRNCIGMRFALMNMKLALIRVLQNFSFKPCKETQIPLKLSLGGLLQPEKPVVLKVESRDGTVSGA

SMILES | Ki [1] [nM] | IC50 [2] [nM] | further results
COc1ccccc1COc1ccc(Br)cc1Cn1nc(C(=O)O)cc1C | 69.2 | – | –
CCCCc1cc(C(=O)O)nn1Cc1cc(Br)ccc1OCc1ccccc1 | 977 | – | –
Cc1cccc(COc2ccc(Br)cc2Cn2nc(C(=O)O)cc2C)c1 | 525 | 126 | –
O=C(O)c1cncn1Cc1cc(Br)ccc1OCc1ccccc1 | > 2000 | – | –
Cc1cc(C(=O)O)nn1Cc1cc(Br)ccc1OCc1ccccc1 | 15.1 | 6.46 | Tmax [3]: 30 min; AUC [4]: 16.3 µM·h; IC50 [5]: > 100000 nM; solubility [6]: 850 µg/mL (≈ 2120 µM); IC50 [7]: > 100000 nM; IC50 [8]: > 100000 nM; CL [9]: < 0.5 mL/min/g; logD [10]: 1.15; ED50 [11]: 1.3 mg/kg; IC50 [12]: 21000 nM; Cmax [13]: 5.69 µM; CL [14]: 0.6 mL/min/g; AUC/dose [15]: 124 kg·min/L; IC50 [16]: > 100000 nM
O=C(O)c1ccn(Cc2cc(Br)ccc2OCc2ccccc2)n1 | 55 | 9.77 | –
CC(=O)Nc1cc(C(=O)O)nn1Cc1cc(Br)ccc1OCc1ccccc1 | > 2000 | – | –
O=C(O)c1nn(Cc2cc(Br)ccc2OCc2ccccc2)cc1F | 692 | 123 | –
Cc1cc(C(=O)O)nn1Cc1ccccc1OCc1ccc(Cl)cc1Cl | 8.32 | – | Ki [17]: > 2000 nM
O=C(O)c1nn(Cc2cc(Br)ccc2OCc2ccccc2)cc1CO | > 2000 | 676 | –
O=C(O)c1nn(Cc2cc(Br)ccc2OCc2ccccc2)cc1Cl | > 2000 | – | –
O=C(O)c1cc(-c2cccs2)n(Cc2cc(Br)ccc2OCc2ccccc2)n1 | 617 | 195 | –
Cc1cc(C(=O)O)nn1Cc1cc(F)ccc1OCc1ccc(F)cc1F | 7.94 | – | Ki [17]: > 2000 nM
Cc1cc(C(=O)O)nn1Cc1cc(Br)ccc1OCc1ccc(F)cc1F | 2.63 | 0.525 | –
Cc1cc(C(=O)O)nn1Cc1cc(Br)ccc1OCc1ccc(Cl)cc1Cl | 0.49 | 0.132 | –
O=C(O)c1ccnn1Cc1cc(Br)ccc1OCc1ccccc1 | > 2000 | – | –
Cc1cc(C(=O)O)nn1Cc1cc(Br)ccc1OCc1ccc(Cl)cc1 | 8.71 | 8.71 | –
O=C(O)c1cnn(Cc2cc(Br)ccc2OCc2ccccc2)c1 | > 2000 | – | –
O=C(O)c1cn(Cc2cc(Br)ccc2OCc2ccccc2)cn1 | > 2000 | – | –
Cc1cc(C(=O)O)nn1Cc1cc(Br)ccc1OCc1ccc(F)cc1 | 11.7 | 7.41 | –

SMILES | Ki [1] [nM] | IC50 [2] [nM] | further results
Cc1cc(C(=O)O)nn1Cc1cc(Br)ccc1OCc1c(F)cccc1F | 105 | 14.8 | –
Cc1cc(C(=O)O)nn1Cc1cc(Br)ccc1OCc1cccc(Cl)c1 | 427 | 115 | –
Cc1cc(C(=O)O)nn1Cc1cc(Br)ccc1OCc1ccc(Cl)c(C(F)(F)F)c1 | > 2000 | 575 | –
O=C(O)c1nn(Cc2cc(Br)ccc2OCc2ccccc2)cc1Br | > 2000 | 457 | –
Cc1cc(C(=O)O)nn1Cc1cc(Br)ccc1OCc1ccc(C(F)(F)F)cc1 | 97.7 | 35.5 | –
Cc1cc(C(=O)O)nn1Cc1cc(Cl)ccc1OCc1ccc(Cl)cc1Cl | 0.55 | – | Ki [17]: > 2000 nM
O=C(O)c1cccc(-c2sccc2-c2cc(Cl)ccc2OCc2ccccc2)c1 | 1.26 | 3.55 | –
O=C(O)c1nn(Cc2cc(Br)ccc2OCc2ccccc2)cc1C(F)(F)F | > 2000 | 2570 | –
Cc1cc(C(=O)O)nn1Cc1cc(Br)ccc1OCc1cc(C(F)(F)F)cc(C(F)(F)F)c1 | > 2000 | 5250 | –
Cc1cc(C(=O)O)nn1Cc1cc(Br)ccc1OCc1cccc([N+](=O)[O-])c1 | 339 | – | –
Cc1cn(Cc2cc(Br)ccc2OCc2ccccc2)nc1C(=O)O | 1350 | 427 | –
Cc1cc(C(=O)O)nn1Cc1cc(Cl)ccc1OCc1ccc(F)cc1F | 1.12 | – | Ki [17]: > 2000 nM
Cc1cc(C(=O)O)nn1Cc1cc(F)ccc1OCc1ccc(Cl)cc1Cl | 20.4 | – | –
Cc1cc(C(=O)O)nn1Cc1cc(Br)ccc1OCc1ccc(C(C)(C)C)cc1 | > 2000 | 1230 | –
Cc1cc(C(=O)O)nn1Cc1cc(Br)ccc1OCc1cc(Cl)cc(Cl)c1 | 1120 | – | –
Cc1cc(C(=O)O)nn1Cc1cc(Br)ccc1OCc1cccc(Br)c1 | 129 | 17.8 | –
Cc1cc(C(=O)O)nn1Cc1cc(Br)ccc1OCc1ccccc1Cl | 28.8 | 3.16 | –
O=C(O)c1cn(Cc2cc(Br)ccc2OCc2ccccc2)nn1 | > 2000 | – | –
Cc1cc(C(=O)O)nn1Cc1cc(Br)ccc1OCc1cccc(C(F)(F)F)c1 | 1100 | 309 | –
